In ChEMBL document CHEMBL1140705, “Synthesis and evaluation of N-methyl and S-methyl 11C-labeled 6-methylthio-2-(4'-N,N-dimethylamino)phenylimidazo[1,2-a]pyridines as radioligands for imaging beta-amyloid plaques in Alzheimer's disease” (J Med Chem, 2008):
Values belong to the molecule of their own block, whether it stands above or below them.

Columns and labels:
[1] = target: Amyloid-beta precursor protein (Homo sapiens, UniProt P05067); experiment: Binding affinity to beta amyloid plaque in human Alzheimer's disease brain tissue; format: tissue-based
Sequence of Amyloid-beta precursor protein (P05067 whole entry): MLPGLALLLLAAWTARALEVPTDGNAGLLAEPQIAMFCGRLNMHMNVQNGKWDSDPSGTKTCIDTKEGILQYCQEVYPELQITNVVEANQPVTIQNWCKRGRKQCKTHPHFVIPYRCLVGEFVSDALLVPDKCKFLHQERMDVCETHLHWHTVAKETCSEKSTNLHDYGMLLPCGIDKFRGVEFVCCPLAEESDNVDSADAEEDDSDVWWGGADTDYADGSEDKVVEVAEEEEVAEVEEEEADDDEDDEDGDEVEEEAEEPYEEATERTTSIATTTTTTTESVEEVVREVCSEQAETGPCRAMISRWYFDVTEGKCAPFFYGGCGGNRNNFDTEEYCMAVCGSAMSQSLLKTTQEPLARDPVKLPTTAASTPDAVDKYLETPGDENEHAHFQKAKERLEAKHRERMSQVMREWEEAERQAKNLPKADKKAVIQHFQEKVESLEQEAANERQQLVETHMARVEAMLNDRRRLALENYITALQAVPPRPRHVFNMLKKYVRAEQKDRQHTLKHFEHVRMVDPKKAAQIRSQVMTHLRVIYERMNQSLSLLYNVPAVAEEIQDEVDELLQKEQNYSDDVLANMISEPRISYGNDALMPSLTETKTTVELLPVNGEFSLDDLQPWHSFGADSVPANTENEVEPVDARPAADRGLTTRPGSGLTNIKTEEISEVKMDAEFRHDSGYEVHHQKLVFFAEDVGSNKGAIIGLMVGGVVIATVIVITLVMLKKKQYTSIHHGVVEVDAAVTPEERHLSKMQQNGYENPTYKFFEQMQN
Outline: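 Competition binding in human AD brain homogenate (1:500 in PBS) against [3H]PIB (0.4 nM), displacer 10^-10 to 10^-5 M from DMSO dilutions, total volume 1.0 mL PBS, 2 h at 37 °C; filtration on polyethyleneimine-treated GF/B, PBS washes, scintillation counting. One-site competition fit; Ki by Cheng-Prusoff using KD from homologous displacement Scatchard analysis.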

[2] = Lipophilicity, log D at pH 7.4; format: physicochemical; settings: buffer
Outline: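 Shake-flask partition: 3-5 mg ligand in 0.1 M PBS pH 7.4 (6.0 mL) with n-octanol (1.0 mL), vortexed, shaken, held 10 min at room temperature, centrifuged 5000g. Both phases quantified by reverse-phase HPLC; P taken as organic/aqueous concentration ratio; n = 3.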

[3] = target: 5-hydroxytryptamine receptor 6 (Homo sapiens) (UniProt P50406); experiment: Displacement of […] from 5HT6 receptor at 10 uM
[4] = target: 5-hydroxytryptamine receptor 7 (Homo sapiens) (UniProt P34969); experiment: Displacement of […] from 5HT7 receptor at 10 uM
[5] = target: Alpha-1A adrenergic receptor (Homo sapiens) (UniProt P35348); experiment: Displacement of […] from adrenergic Alpha-1A receptor at 10 uM
[6] = target: Alpha-1B adrenergic receptor (Homo sapiens) (UniProt P35368); experiment: Displacement of […] from adrenergic alpha-1b receptor at 10 uM
Sequence of Alpha-1B adrenergic receptor (Homo sapiens) (P35368 whole entry): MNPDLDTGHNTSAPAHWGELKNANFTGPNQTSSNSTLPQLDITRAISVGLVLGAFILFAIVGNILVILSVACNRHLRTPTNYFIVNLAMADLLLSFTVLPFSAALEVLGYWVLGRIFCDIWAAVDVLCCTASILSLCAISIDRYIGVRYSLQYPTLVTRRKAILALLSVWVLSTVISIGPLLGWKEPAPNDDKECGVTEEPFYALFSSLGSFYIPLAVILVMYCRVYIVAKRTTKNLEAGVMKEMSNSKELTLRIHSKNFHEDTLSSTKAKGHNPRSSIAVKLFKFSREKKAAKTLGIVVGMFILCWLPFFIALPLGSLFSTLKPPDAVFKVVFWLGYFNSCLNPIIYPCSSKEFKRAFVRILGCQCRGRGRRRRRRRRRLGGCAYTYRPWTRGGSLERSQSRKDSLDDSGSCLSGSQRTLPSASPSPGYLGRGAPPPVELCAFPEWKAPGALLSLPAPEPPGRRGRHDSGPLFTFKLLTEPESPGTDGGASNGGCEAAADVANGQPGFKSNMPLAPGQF

[7] = target: Alpha-2A adrenergic receptor (Homo sapiens) (UniProt P08913); experiment: Displacement of […] from adrenergic alpha-2a receptor at 10 uM
Sequence of Alpha-2A adrenergic receptor (Homo sapiens) (P08913 whole entry): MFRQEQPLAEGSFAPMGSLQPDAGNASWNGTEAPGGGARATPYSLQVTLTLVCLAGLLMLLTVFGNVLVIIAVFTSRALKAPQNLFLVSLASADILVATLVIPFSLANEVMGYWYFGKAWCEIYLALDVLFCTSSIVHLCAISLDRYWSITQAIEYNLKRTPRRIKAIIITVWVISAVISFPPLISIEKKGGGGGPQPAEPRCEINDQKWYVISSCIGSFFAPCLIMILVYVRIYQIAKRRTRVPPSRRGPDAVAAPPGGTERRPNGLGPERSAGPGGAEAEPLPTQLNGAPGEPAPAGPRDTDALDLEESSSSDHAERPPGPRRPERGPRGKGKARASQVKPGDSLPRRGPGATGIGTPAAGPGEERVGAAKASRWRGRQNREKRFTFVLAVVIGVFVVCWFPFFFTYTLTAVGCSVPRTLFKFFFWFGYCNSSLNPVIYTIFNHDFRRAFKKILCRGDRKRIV

[8] = target: Beta-2 adrenergic receptor (Homo sapiens) (UniProt P07550); experiment: Displacement of […] from adrenergic beta 2 receptor at 10 uM
[9] = target: D(1A) dopamine receptor (Homo sapiens) (UniProt P21728); experiment: Displacement of […] from dopamine D1 receptor at 10 uM
[10] = target: D(2) dopamine receptor (Homo sapiens) (UniProt P14416); experiment: Displacement of […] from dopamine D2 receptor at 10 uM
[11] = target: D(3) dopamine receptor (Homo sapiens) (UniProt P35462); experiment: Displacement of […] from dopamine D3 receptor at 10 uM
Sequence of D(3) dopamine receptor (Homo sapiens) (P35462 whole entry): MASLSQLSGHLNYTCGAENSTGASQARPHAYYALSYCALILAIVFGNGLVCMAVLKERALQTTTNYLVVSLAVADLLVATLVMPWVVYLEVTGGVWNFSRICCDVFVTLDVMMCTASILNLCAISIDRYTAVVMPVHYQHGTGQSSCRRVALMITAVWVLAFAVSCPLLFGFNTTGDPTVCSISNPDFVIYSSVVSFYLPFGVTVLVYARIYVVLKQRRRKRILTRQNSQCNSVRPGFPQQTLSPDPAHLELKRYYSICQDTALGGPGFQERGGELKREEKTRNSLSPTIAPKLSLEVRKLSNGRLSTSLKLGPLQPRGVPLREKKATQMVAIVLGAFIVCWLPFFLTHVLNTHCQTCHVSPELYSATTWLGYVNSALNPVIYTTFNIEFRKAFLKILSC

[12] = target: D(4) dopamine receptor (Homo sapiens) (UniProt P21917); experiment: Displacement of […] from dopamine D4 receptor at 10 uM
Sequence of D(4) dopamine receptor (Homo sapiens) (P21917 whole entry): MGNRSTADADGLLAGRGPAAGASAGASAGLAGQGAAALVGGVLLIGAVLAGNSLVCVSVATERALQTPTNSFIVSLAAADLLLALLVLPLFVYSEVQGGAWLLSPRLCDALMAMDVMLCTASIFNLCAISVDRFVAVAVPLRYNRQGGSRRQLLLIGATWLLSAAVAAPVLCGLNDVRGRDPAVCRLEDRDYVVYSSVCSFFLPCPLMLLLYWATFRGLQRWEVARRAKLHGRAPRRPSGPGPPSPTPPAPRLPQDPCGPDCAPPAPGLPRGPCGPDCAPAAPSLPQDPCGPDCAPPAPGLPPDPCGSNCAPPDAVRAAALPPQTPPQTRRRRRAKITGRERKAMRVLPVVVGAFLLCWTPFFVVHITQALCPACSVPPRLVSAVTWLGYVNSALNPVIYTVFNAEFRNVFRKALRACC

[13] = target: D(1B) dopamine receptor (Homo sapiens) (UniProt P21918); experiment: Displacement of […] from dopamine D5 receptor at 10 uM
[14] = target: Histamine H1 receptor (Homo sapiens) (UniProt P35367); experiment: Displacement of […] from histamine H1 receptor at 10 uM
[15] = target: 5-hydroxytryptamine receptor 1A (Homo sapiens) (UniProt P08908); experiment: Displacement of […] from 5HT1A receptor at 10 uM
[16] = target: 5-hydroxytryptamine receptor 1B (Homo sapiens) (UniProt P28222); experiment: Displacement of […] from 5HT1B receptor at 10 uM
Sequence of 5-hydroxytryptamine receptor 1B (Homo sapiens) (P28222 whole entry): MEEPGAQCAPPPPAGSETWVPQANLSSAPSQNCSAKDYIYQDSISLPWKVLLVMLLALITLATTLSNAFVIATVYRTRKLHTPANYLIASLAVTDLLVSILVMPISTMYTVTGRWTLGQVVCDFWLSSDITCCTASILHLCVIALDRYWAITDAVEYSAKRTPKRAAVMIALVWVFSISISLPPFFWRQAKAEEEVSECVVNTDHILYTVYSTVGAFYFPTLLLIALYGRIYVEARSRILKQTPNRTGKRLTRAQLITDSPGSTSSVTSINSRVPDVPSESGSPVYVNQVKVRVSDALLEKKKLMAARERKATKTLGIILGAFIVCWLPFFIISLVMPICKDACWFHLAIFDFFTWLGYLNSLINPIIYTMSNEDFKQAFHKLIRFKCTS

[17] = target: 5-hydroxytryptamine receptor 1D (Homo sapiens) (UniProt P28221); experiment: Displacement of […] from 5HT1D receptor at 10 uM
[18] = target: 5-hydroxytryptamine receptor 1E (Homo sapiens) (UniProt P28566); experiment: Displacement of […] from 5HT1E receptor at 10 uM
Sequence of 5-hydroxytryptamine receptor 1E (Homo sapiens) (P28566 whole entry): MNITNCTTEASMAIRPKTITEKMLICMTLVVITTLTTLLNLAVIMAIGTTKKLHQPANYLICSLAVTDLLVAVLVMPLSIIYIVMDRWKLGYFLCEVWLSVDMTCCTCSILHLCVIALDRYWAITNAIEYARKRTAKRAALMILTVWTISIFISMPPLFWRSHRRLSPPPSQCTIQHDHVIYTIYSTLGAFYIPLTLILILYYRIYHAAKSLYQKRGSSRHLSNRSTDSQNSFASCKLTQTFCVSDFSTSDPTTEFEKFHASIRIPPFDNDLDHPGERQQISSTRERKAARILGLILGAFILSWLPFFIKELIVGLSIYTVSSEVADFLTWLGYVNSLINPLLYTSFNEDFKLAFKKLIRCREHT

[19] = target: 5-hydroxytryptamine receptor 2A (Homo sapiens) (UniProt P28223); experiment: Displacement of […] from 5HT2A receptor at 10 uM
[20] = target: 5-hydroxytryptamine receptor 2B (Homo sapiens) (UniProt P41595); experiment: Displacement of […] from 5HT2B receptor at 10 uM
Sequence of 5-hydroxytryptamine receptor 2B (Homo sapiens) (P41595 whole entry): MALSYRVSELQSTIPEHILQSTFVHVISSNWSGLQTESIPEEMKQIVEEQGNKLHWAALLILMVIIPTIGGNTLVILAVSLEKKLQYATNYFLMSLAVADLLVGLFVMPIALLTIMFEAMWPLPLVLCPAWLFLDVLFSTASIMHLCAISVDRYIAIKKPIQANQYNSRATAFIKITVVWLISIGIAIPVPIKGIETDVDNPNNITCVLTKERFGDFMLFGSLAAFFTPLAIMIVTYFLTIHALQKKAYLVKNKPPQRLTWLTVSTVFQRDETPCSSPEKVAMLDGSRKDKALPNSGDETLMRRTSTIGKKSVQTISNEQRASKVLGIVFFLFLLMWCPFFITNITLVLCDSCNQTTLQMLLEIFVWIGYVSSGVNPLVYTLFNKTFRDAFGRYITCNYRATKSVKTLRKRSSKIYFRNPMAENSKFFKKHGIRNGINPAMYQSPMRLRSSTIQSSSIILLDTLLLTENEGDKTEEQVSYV

[21] = target: 5-hydroxytryptamine receptor 2C (Homo sapiens) (UniProt P28335); experiment: Displacement of […] from 5HT2C receptor at 10 uM
Sequence of 5-hydroxytryptamine receptor 2C (Homo sapiens) (P28335 whole entry): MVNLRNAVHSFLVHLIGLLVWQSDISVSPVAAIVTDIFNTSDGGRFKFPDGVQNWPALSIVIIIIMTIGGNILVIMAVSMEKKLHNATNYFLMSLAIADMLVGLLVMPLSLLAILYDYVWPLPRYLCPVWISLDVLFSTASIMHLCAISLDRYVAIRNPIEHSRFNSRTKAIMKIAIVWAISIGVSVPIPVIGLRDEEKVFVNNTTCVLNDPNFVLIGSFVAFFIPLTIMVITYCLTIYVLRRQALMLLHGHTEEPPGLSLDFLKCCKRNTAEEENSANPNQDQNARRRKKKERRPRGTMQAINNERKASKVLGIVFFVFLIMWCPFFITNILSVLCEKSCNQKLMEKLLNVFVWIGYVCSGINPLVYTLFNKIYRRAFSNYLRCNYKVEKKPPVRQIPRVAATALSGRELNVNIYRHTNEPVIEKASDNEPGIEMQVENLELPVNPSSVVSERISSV

[22] = target: 5-hydroxytryptamine receptor 3A (Homo sapiens) (UniProt P46098); experiment: Displacement of […] from 5HT3 receptor at 10 uM
[23] = target: 5-hydroxytryptamine receptor 5A (Homo sapiens) (UniProt P47898); experiment: Displacement of […] from 5HT5A receptor at 10 uM
Sequence of 5-hydroxytryptamine receptor 5A (Homo sapiens) (P47898 whole entry): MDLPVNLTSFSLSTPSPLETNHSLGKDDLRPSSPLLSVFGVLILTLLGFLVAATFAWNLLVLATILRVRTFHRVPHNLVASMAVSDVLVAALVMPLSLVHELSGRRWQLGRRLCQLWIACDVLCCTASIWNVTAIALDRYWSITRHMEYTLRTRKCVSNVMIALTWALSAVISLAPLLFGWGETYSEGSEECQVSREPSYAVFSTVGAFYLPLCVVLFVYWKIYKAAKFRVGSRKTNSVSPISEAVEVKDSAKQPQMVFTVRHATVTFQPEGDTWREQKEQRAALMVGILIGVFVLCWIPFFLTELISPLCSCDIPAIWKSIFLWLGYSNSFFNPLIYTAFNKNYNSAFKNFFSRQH

[24] = target: Mu-type opioid receptor (Homo sapiens) (UniProt P35372); experiment: Displacement of radioligand from mu opioid receptor at 10 uM
Rattus norvegicus [25] = experiment: Ratio of brain radioactivity at maximal uptake to that at 60 min in iv dosed rat after 60 mins; settings: in vivo, 1 h
[26] = Stability in rat whole blood after 60 mins; format: ADME, tissue-based; settings: read-out: Stability
Outline: (§1)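 No-carrier-added [11C] tracer (25.0 µCi monkey, 46.5 µCi rat) in 1 mL whole blood, shaken at 37 °C. Aliquots taken at 60 and 90 min into acetonitrile spiked with carrier, centrifuged, and supernatant radio-HPLC gives percent unchanged. Pellet counting gives extraction recovery.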

[27] = Stability in rat brain after 60 mins; format: ADME, tissue-based; settings: read-out: Stability
Outline: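 Rat brain (1.75 g) homogenized in saline on ice and incubated with formulated [11C] tracer (186 µCi) at 37 °C with shaking. Aliquots quenched into carrier-spiked acetonitrile, centrifuged, and supernatant analysed by radio-HPLC for percent unchanged.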

[28] = Stability in monkey whole blood after 30 mins; format: ADME, tissue-based, Macaca mulatta; settings: rhesus monkey, read-out: Stability
[29] = Stability in monkey whole blood after 90 mins; format: ADME, tissue-based, Macaca mulatta; settings: rhesus monkey, read-out: Stability; outline: as §1
Plasma [30] = experiment: Biodistribution in rat plasma at 0.9 to 1.9 Ci/umol, penile iv after 2.33 mins; format: ADME, organism-based; settings: in vivo, 140 s
Outline: (§2)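 No-carrier-added [11C] tracer (0.82-3.6 mCi) given by penile vein to rats, killed at 2.33, 2.83 or 30 min. Brain tissue extracted and homogenized in acetonitrile/water with carrier, plasma treated likewise, urine analysed directly, all by reverse-phase radio-HPLC. Radioactivity normalized to injected dose and body weight as % SUV, split into parent and three radiometabolites.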

Cerebellum [31] = experiment: Biodistribution in rat cerebellum at 0.9 to 1.9 Ci/umol, penile iv after 2.83 mins; format: ADME, organism-based; settings: in vivo, 170 s; outline: as §2
Cerebrum [32] = experiment: Biodistribution in rat cerebrum at 0.9 to 1.9 Ci/umol, penile iv after 2.83 mins; format: ADME, organism-based; settings: in vivo, 170 s; outline: as §2
Plasma [33] = experiment: Biodistribution in rat plasma at 0.9 to 1.9 Ci/umol, penile iv after 2.83 mins; format: ADME, organism-based; settings: in vivo, 170 s; outline: as §2
Rattus norvegicus [34] = experiment: Biodistribution in rat urine at 0.9 to 1.9 Ci/umol, penile iv after 2.83 mins; format: ADME, organism-based; settings: in vivo, 170 s; outline: as §2
Cerebellum [35] = experiment: Biodistribution in rat cerebellum at 0.9 to 1.9 Ci/umol, penile iv after 30 mins; format: ADME, organism-based; settings: in vivo, 0.5 h; outline: as §2
Cerebrum [36] = experiment: Biodistribution in rat cerebrum at 0.9 to 1.9 Ci/umol, penile iv after 30 mins; format: ADME, organism-based; settings: in vivo, 0.5 h; outline: as §2
Plasma [37] = experiment: Biodistribution in rat plasma at 0.9 to 1.9 Ci/umol, penile iv after 30 mins; format: ADME, organism-based; settings: in vivo, 0.5 h; outline: as §2
Cerebellum [38] = experiment: Biodistribution in rat cerebellum at 22.94 umol/kg bolus injection after 10 mins; format: ADME, organism-based; settings: in vivo
Outline: (§3)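 Carrier-added [11C] tracer (carrier 22.94 µmol/kg) injected as bolus into one rat, tissues and plasma taken at 10 min. Samples extracted into acetonitrile and analysed by radio-HPLC. Results given as % SUV, partitioned into parent and radiometabolites A-C.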

Cerebrum [39] = experiment: Biodistribution in rat cerebrum at 22.94 umol/kg bolus injection after 10 mins; format: ADME, organism-based; settings: in vivo; outline: as §3
Plasma [40] = experiment: Biodistribution in rat plasma at 22.94 umol/kg bolus injection after 10 mins; format: ADME, organism-based; settings: in vivo; outline: as §3
Plasma [41] = experiment: Drug level in monkey plasma at 1.35 Ci/umol after 10 mins; format: ADME, cell-free, Macaca mulatta; settings: rhesus monkey
Outline: (§4)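 Two monkey experiments with no-carrier-added [11C] tracer given iv. Anticoagulated venous blood drawn at 10 and 30 min, plasma analysed by radio-HPLC. Parent fraction reported as percent of plasma radioactivity and as % SUV.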

Plasma [42] = experiment: Drug level in monkey plasma at 1.35 Ci/umol after 30 mins; format: ADME, cell-free, Macaca mulatta; settings: rhesus monkey, 0.5 h; outline: as §4
[43] = Radiochemical stability after 3 hrs at pH 7.5; format: physicochemical; settings: pH 7.5, 3 h
Outline: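 Purity of formulated tracer (saline with ethanol and polysorbate 80, pH ~7.5) followed over 3 h by radio-HPLC on a C18 column, MeOH/H2O/Et3N 70:30:0.1.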

[44] = Biodistribution in rat cerebrum at 0.9 to 1.9 Ci/umol, penile iv after 2.33 mins; settings: in vivo, 140 s
Mus musculus = experiment: Ratio of brain radioactivity at maximal uptake to that at 60 min in iv dosed mouse after 60 mins; settings: in vivo, 1 h

Compound: COC(=O)CCSc1ccc2nc(-c3ccc(N(C)C)cc3)cn2c1
- Ki [1]: 205 nM
- logD [2]: 3.6

Compound: CSc1ccc2nc(-c3ccc(N(C)C)cc3)cn2c1
- Activity [3]: < 50%
- Activity [4]: < 50%
- Activity [5]: < 50%
- Activity [6]: < 50%
- Activity [7]: < 50%
- Activity [8]: < 50%
- Activity [9]: < 50%
- Activity [10]: < 50%
- Activity [11]: < 50%
- Activity [12]: < 50%
- Activity [13]: < 50%
- Activity [14]: < 50%
- logD [2]: 4.1
- Activity [15]: < 50%
- Activity [16]: < 50%
- Activity [17]: < 50%
- Activity [18]: < 50%
- Activity [19]: < 50%
- Activity [20]: < 50%
- Activity [21]: < 50%
- Activity [22]: < 50%
- Activity [23]: < 50%
- inhibition [24]: < 50%

Compound: CN(C)c1ccc(-c2cn3cc(I)ccc3n2)cc1
- logD [2]: 3.58

Now from value to molecule:

- Ki [1]: 80 nM
- logD [2]: 3.6
Compound: CNc1ccc(-c2cn3cc(SC)ccc3n2)cc1

- Ki [1]: 377 nM
- logD [2]: 2.6
Compound: CSc1ccc2nc(-c3ccc(N)cc3)cn2c1

- Ratio (Rattus norvegicus [25]): 6.1
Compound: CSc1ccc2nc(-c3ccc(N(C)[11CH3])cc3)cn2c1

- remaining at 1 h [26]: 91%
- remaining at 1 h [27]: 93.6%
- remaining at 0.5 h [28]: 96.2%
- remaining at 1.5 h [29]: 94.5%
- Drug uptake (Plasma [30]): 9.57%
- Drug uptake (Cerebellum [31]): 31.9%
- Drug uptake (Cerebrum [32]): 30.2%
- Drug uptake (Plasma [33]): 9.15%
- Drug uptake (Rattus norvegicus [34]): 25.7%
- Drug uptake (Cerebellum [35]): 18.6%
- Drug uptake (Cerebrum [36]): 13%
- Drug uptake (Plasma [37]): 0.2%
- Drug uptake (Cerebellum [38]): 83.1%
- Drug uptake (Cerebrum [39]): 80.9%
- Drug uptake (Plasma [40]): 55.3%
- Activity (Plasma [41]): 12.4%
- Activity (Plasma [42]): 3.5%
- Stability [43]: Stable
- Drug uptake [44]: 41.9%
- Ratio (Rattus norvegicus [25]): 18.7
- Ratio (Mus musculus): 11.1
Compound: CN(C)c1ccc(-c2cn3cc(S[11CH3])ccc3n2)cc1
